This note sets out measurements from ChEMBL document CHEMBL1629439, “High-throughput identification of antibacterials against methicillin-resistant Staphylococcus aureus (MRSA) and the transglycosylase” (Bioorg Med Chem, 2010).

The term MIC90 denotes the lowest concentration that inhibits either 90% of growth or 90% of the strains tested, depending on the study. Read a high MIC90 as lower susceptibility. By MIC is commonly meant the smallest concentration in the dilution series that meets the test's criterion for growth inhibition. Usually Ki stands for the equilibrium dissociation constant of an inhibitor or competing ligand from its target. Broadly, the IC50 is the concentration at which inhibition is half-maximal. One may read the IC90 as the point of the concentration-response curve where the effect stands at 90%. By inhibition is commonly meant the relative decrease from the control value, in per cent.

Values after ≈ are worked out from the molar mass of the structure shown.

For one assay, the system named is Escherichia coli. The assay can be described thus: Antimicrobial activity against Escherichia coli ATCC […] after 18 to 24 hrs by alamar blue assay. In kind it is functional. The gist of the method:
(§1)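 Broth microdilution per NCCLS in Mueller-Hinton broth, 8-point twofold dilutions, 384-well format. Exponential-phase cells at 5 × 10^5 cells/ml incubated with compound 18–24 h at 37 °C, then 20% Alamar blue added and fluorescence read. MIC90 taken as the lowest concentration preventing at least 90% bacterial growth.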
(Resazurin is reduced to fluorescent resorufin, in cell work by metabolically active cells.)

For assay [1], the system named is Mycolicibacterium smegmatis. Put plainly: Antimicrobial activity against Mycobacterium smegmatis BCRC 11565 after 18 to 24 hrs by alamar blue assay. In kind it is functional. The essentials: as §1
The next assay relates to Bacillus subtilis. The assay can be described thus: Antimicrobial activity against Bacillus subtilis ATCC 23857 after 18 to 24 hrs by alamar blue assay. In kind it is functional. The gist of the method: as §1
For a further assay, the system named is Acinetobacter baumannii. The assay can be described thus: Antimicrobial activity against Acinetobacter baumannii ATCC 49139 after 18 to 24 hrs by alamar blue assay. In kind it is functional. The gist of the method: as §1
The nature of assay [2]: Displacement of fluorescein-labeled moenomycin from transglycosylase in Escherichia coli ATCC […] assessed as inhibition of lipid II polymerization after 30 mins by fluorescence anisotropy binding assay. Set-up: species or system Staphylococcus aureus. The gist of the method:
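Full-length bifunctional PBP (TGase) at 10 µg/ml mixed with 100 nM fluorescent moenomycin in 10 mM Tris, 100 mM NaCl, pH 8.0, in 1536-well plates. 1 µl of 1 mM compound stock added. 10 µM moenomycin and 2.5% DMSO served as positive and negative controls. After 30 min, drop in fluorescence anisotropy read. Ki derived from Kd and IC50. Same SA enzyme serves all S. aureus strains.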
(Polarisation of emitted light reports the rotation of a fluorescent probe.)

A short description of assay [3]: Inhibition of transglycosylase in Staphylococcus aureus ATCC 33592 assessed as inhibition of NBD- labelled lipid II polymerization. The gist of the method:
(§2)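 100 µM NBD-labelled lipid II incubated 30 min with full-length PBP (EC, SA or Mtb) and 10 ng/µl N-acetylmuramidase in 50 mM Tris-HCl pH 8.0, 10 mM MgCl2, 0.1% Triton X-100, 10% DMSO, 15% MeOH. Supernatant run on anion-exchange HPLC with 20 mM–0.5 M ammonium acetate gradient. Inhibition calculated from substrate peak-area percentage. IC50 determined. S. aureus strains share one SA enzyme.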

Assay [4] deals with Staphylococcus aureus. Put plainly: Antimicrobial activity against methicillin-resistant Staphylococcus aureus ATCC 33592 after 18 to 24 hrs by alamar blue assay. Type of assay: functional. The gist of the method:
(§3)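 Broth microdilution per NCCLS standard, Mueller-Hinton broth, 8-point twofold dilutions; exponentially growing cells at 5 10^5 cells/ml with compound, 18–24 h at 37 C; 20% Alamar blue added, fluorescence read; MIC90 taken as lowest concentration preventing at least 90% growth.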

For the next assay, the system named is Pseudomonas aeruginosa. The assay can be described thus: Antimicrobial activity against Pseudomonas aeruginosa ATCC 25619 after 18 to 24 hrs by alamar blue assay. In kind it is functional. The gist of the method: as §1
The nature of assay [5]: Inhibition of transglycosylase assessed as inhibition of NBD- labelled lipid II polymerization. The essentials:
as §2

Assay [6] in a line: Inhibition of transglycosylase in Staphylococcus aureus ATCC 29213 assessed as inhibition of NBD- labelled lipid II polymerization. The essentials:
as §2

The next assay relates to Serratia marcescens. The assay can be described thus: Antimicrobial activity against Serratia marcescens ATCC 14756 after 18 to 24 hrs by alamar blue assay. Type of assay: functional. The gist of the method: as §1
In assay [7] the test system is Staphylococcus aureus. Put plainly: Antimicrobial activity against methicillin-resistant Staphylococcus aureus isolate NTUH4722 after 18 to 24 hrs by alamar blue assay. Type of assay: functional. The gist of the method:
as §3

A short description of assay [8]: Inhibition of transglycosylase in Escherichia coli ATCC […] assessed as inhibition of NBD- labelled lipid II polymerization. The gist of the method: as §2
Assay [9] has as its system Stenotrophomonas maltophilia. The assay can be described thus: Antimicrobial activity against Stenotrophomonas maltophilia ATCC 13637 after 18 to 24 hrs by alamar blue assay. Type of assay: functional. The gist of the method:
as §1

The nature of assay [10]: Inhibition of transglycosylase in Staphylococcus aureus isolate NTUH4722 assessed as inhibition of NBD- labelled lipid II polymerization. The essentials:
as §2

Assay [11] relates to Staphylococcus aureus. The assay can be described thus: Antimicrobial activity against wild-type Staphylococcus aureus ATCC 29213 after 18 to 24 hrs by alamar blue assay. The following applies: for MIC90: Staphylococcus aureus, ATCC 29213.
A short description of assay [12]: Inhibition of transglycosylase in Staphylococcus aureus isolate Sa-OXA-R2 assessed as inhibition of NBD- labelled lipid II polymerization. The essentials: as §2
For assay [13], the system named is Staphylococcus aureus. The assay can be described thus: Antimicrobial activity against oxacillin- and methicillin-resistant Staphylococcus aureus isolate Sa-OXA-R2 after 18 to 24 hrs by alamar blue assay. Type of assay: functional. The essentials: as §3
Assay [14] is described as follows: Inhibition of transglycosylase assessed as inhibition of NBD- labelled lipid II polymerization at 100 uM. The essentials: as §2
Assay [15] can be described thus: Displacement of fluorescein-labeled moenomycin from transglycosylase at 100 uM after 30 mins by fluorescence anisotropy binding assay.
Assay [16] concerns Staphylococcus aureus. Put plainly: Antimicrobial activity against Staphylococcus aureus ATCC 29213 after 18 to 24 hrs by alamar blue assay.
The mark [17] stands for this setting: Mycolicibacterium smegmatis, BCRC 11565.
The mark [18] stands for this setting: Acinetobacter baumannii, ATCC 49139, read-out: MIC.
Where [19] appears, read: Staphylococcus aureus, ATCC 33592.
Where [20] appears, read: Pseudomonas aeruginosa, ATCC 25619, read-out: MIC.
The mark [21] stands for this setting: Serratia marcescens, ATCC 14756, read-out: MIC.
Where [22] appears, read: Stenotrophomonas maltophilia, ATCC 13637, read-out: MIC.
Setting [23] is: Escherichia coli, read-out: MIC.
[24] abbreviates: Mycolicibacterium smegmatis, BCRC 11565, read-out: MIC.
Setting [25] is: Staphylococcus aureus, ATCC 33592, read-out: MIC.

As to `Cc1ccc(C(C)C)c(Oc2ccccc2NC(=O)c2cc(I)cc(I)c2O)c1`, the MIC90 against Escherichia coli (Escherichia coli) was above 512 µM; in [1] (setting [17]), 13 µM (≈ 7.97 µg/mL); in the assay with Staphylococcus aureus [4] (setting [19]), 3.3 µM (≈ 2.02 µg/mL); in the assay with Staphylococcus aureus [7], 1.6 µM (≈ 0.981 µg/mL); in the assay on Staphylococcus aureus [11], 6.5 µM (≈ 3.99 µg/mL); with Staphylococcus aureus [13], 13 µM (≈ 7.97 µg/mL). Besides, the MIC is below 0.03 µg/mL against Bacillus subtilis; 16 µg/mL (≈ 26.1 µM) with Acinetobacter baumannii (setting [18]); 16 µg/mL (≈ 26.1 µM) with Pseudomonas aeruginosa (setting [20]); 16 µg/mL (≈ 26.1 µM) in the assay on Serratia marcescens (setting [21]); 16 µg/mL (≈ 26.1 µM) in assay [9] (setting [22]). For the same compound, the Ki in [2] was 98 µM. Besides, the IC50 in assay [3] was determined as 27.8 µM; in assay [6], 27.8 µM; in assay [8] it was 7.2 µM; in assay [10], 27.8 µM; in [12] it was 27.8 µM. Moreover, the IC90 in assay [5] is below 25 µM.

Take `O=C(Nc1cc(Cl)ccc1Oc1ccccc1)c1cc(Br)cc(Br)c1O`: the MIC in the assay on Escherichia coli (setting [23]) was 8 µg/mL (≈ 16.1 µM); in assay [1] (setting [24]), 0.5 µg/mL (≈ 1 µM); against Bacillus subtilis, below 0.03 µg/mL; in the assay with Acinetobacter baumannii (setting [18]), 16 µg/mL (≈ 32.2 µM); with Staphylococcus aureus [4] (setting [25]) it was 0.25 µg/mL (≈ 0.502 µM); in the assay with Pseudomonas aeruginosa (setting [20]) it was 16 µg/mL (≈ 32.2 µM). Further, the MIC with Serratia marcescens (setting [21]) turned out to be 16 µg/mL (≈ 32.2 µM); in the assay with Staphylococcus aureus [7] it was 0.5 µg/mL (≈ 1 µM); in [9] (setting [22]) it was 16 µg/mL (≈ 32.2 µM); against Staphylococcus aureus [13], 0.5 µg/mL (≈ 1 µM); in the assay with Staphylococcus aureus [16], 0.5 µg/mL (≈ 1 µM). In addition, the inhibition in [14] was 100%; in assay [15], 97%. In assay [5], the IC90 turned out to be 50 µM.

Regarding `O=C(Nc1ccc(Cl)c(C(=O)c2ccc(Cl)cc2)c1)c1cc(Cl)ccc1O`, the MIC is 8 µg/mL (≈ 19 µM) with Escherichia coli; 8 µg/mL (≈ 19 µM) in the assay with Escherichia coli (setting [23]); 0.5 µg/mL (≈ 1.19 µM) in [1]; 0.5 µg/mL (≈ 1.19 µM) in assay [1] (setting [24]); below 0.03 µg/mL against Bacillus subtilis; 16 µg/mL (≈ 38 µM) against Acinetobacter baumannii. Also, the MIC is 16 µg/mL (≈ 38 µM) in the assay on Acinetobacter baumannii (setting [18]); 4 µg/mL (≈ 9.51 µM) with Staphylococcus aureus [4]; 4 µg/mL (≈ 9.51 µM) in the assay with Staphylococcus aureus [4] (setting [25]); 16 µg/mL (≈ 38 µM) in the assay on Pseudomonas aeruginosa; 16 µg/mL (≈ 38 µM) with Pseudomonas aeruginosa (setting [20]); 16 µg/mL (≈ 38 µM) with Serratia marcescens. In addition, the MIC is 16 µg/mL (≈ 38 µM) in the assay with Serratia marcescens (setting [21]); 16 µg/mL (≈ 38 µM) in [9]; 16 µg/mL (≈ 38 µM) in [9] (setting [22]); above 4 µg/mL with Staphylococcus aureus [11]; 4 µg/mL (≈ 9.51 µM) against Staphylococcus aureus [16]. Moreover, the IC90 in assay [5] amounted to 100 µM.

`CN1C(=O)c2ccccc2Sc2ccc(NC(=O)c3ccc([N+](=O)[O-])o3)cc21`: the MIC in the assay on Escherichia coli (setting [23]) was determined as 256 µg/mL (≈ 647 µM); in [1] (setting [24]), 0.5 µg/mL (≈ 1.26 µM); in the assay with Bacillus subtilis it was 0.06 µg/mL (≈ 0.152 µM); with Acinetobacter baumannii (setting [18]), 12 µg/mL (≈ 30.3 µM); in the assay with Staphylococcus aureus [4] (setting [25]) it was 1 µg/mL (≈ 2.53 µM); in the assay with Pseudomonas aeruginosa (setting [20]), 128 µg/mL (≈ 324 µM). Further, the MIC in the assay with Serratia marcescens (setting [21]) was found to be 32 µg/mL (≈ 80.9 µM); against Staphylococcus aureus [7] it was 0.5 µg/mL (≈ 1.26 µM); in assay [9] (setting [22]), 32 µg/mL (≈ 80.9 µM); in the assay on Staphylococcus aureus [13], 2 µg/mL (≈ 5.06 µM); in the assay with Staphylococcus aureus [16], 2 µg/mL (≈ 5.06 µM). The figures for the inhibition in [14] and in assay [15] were 0% and 91%, respectively.

Regarding `CCc1ccc2oc(-c3cccc(NC(=O)c4ccc([N+](=O)[O-])o4)c3)nc2c1`, the MIC90 was above 512 µM against Escherichia coli (Escherichia coli); 0.5 µM (≈ 0.189 µg/mL) in assay [1] (setting [17]); 0.5 µM (≈ 0.189 µg/mL) with Staphylococcus aureus [4] (setting [19]); 1 µM (≈ 0.377 µg/mL) with Staphylococcus aureus [7]; 1 µM (≈ 0.377 µg/mL) with Staphylococcus aureus [11]; 1 µM (≈ 0.377 µg/mL) in the assay on Staphylococcus aureus [13]. The MIC against Bacillus subtilis was 0.06 µg/mL (≈ 0.159 µM); with Acinetobacter baumannii (setting [18]), 12 µg/mL (≈ 31.8 µM); in the assay with Pseudomonas aeruginosa (setting [20]), 128 µg/mL (≈ 339 µM); in the assay on Serratia marcescens (setting [21]), 32 µg/mL (≈ 84.8 µM); in assay [9] (setting [22]), 32 µg/mL (≈ 84.8 µM). Moreover, the Ki in assay [2] came to 98 µM. Further, in assay [8], the IC50 was 30.3 µM.
